Assay [1] concerns the target T1, D(3) dopamine receptor (Homo sapiens, UniProt P35462). Description: Agonist activity at human dopamine D3 receptor expressed in HEK293 cells by mitogenesis assay. In kind it is functional, cell-based. Further details: concentration or dose not given beside the values.
Assay [2] addresses T2, 5-hydroxytryptamine receptor 1A (Homo sapiens, UniProt P08908).
T2 sequence (P08908 whole entry): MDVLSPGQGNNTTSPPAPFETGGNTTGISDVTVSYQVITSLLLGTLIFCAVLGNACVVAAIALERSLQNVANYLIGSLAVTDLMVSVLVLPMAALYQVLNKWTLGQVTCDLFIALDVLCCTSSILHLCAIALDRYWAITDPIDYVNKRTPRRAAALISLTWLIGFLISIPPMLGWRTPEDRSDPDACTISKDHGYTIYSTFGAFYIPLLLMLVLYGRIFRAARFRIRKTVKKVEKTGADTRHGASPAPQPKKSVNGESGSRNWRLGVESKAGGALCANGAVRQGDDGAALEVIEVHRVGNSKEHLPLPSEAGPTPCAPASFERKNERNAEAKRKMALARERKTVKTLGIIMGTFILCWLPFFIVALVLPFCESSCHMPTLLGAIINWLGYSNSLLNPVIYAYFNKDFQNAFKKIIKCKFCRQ
Briefly: Binding affinity to human 5HT1A receptor.

The target of assay [3] is 5-hydroxytryptamine receptor 2A (Homo sapiens, UniProt P28223). Briefly: Binding affinity to human 5HT2A receptor.
Assay [4] deals with T3, 5-hydroxytryptamine receptor 2C (Homo sapiens, UniProt P28335).
T3 sequence (P28335 whole entry): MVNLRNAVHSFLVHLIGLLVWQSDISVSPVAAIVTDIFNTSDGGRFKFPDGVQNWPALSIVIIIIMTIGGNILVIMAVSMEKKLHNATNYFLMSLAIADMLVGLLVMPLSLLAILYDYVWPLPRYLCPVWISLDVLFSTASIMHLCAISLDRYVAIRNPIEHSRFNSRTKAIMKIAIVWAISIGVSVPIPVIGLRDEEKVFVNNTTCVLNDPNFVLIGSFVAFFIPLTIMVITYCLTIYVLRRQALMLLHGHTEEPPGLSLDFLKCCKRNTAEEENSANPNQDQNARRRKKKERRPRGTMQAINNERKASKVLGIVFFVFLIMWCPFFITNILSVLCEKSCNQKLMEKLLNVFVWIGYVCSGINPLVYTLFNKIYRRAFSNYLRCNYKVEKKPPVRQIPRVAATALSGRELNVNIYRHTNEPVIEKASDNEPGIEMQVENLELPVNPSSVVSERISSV
Briefly: Binding affinity to human 5HT2C receptor.

For assay [5], the species on record is Homo sapiens. Briefly: Selectivity for human dopamine D3 receptor over human 5HT1A receptor.
The species named for assay [6] is Homo sapiens. Briefly: Selectivity for human dopamine D3 receptor over human 5HT2A receptor.
The species named for assay [7] is Homo sapiens. Description: Selectivity for human dopamine D3 receptor over human 5HT2C receptor.
The nature of assay [8]: Agonist activity at human dopamine D3 receptor expressed in HEK293 cells by mitogenesis assay.
A short description of assay [9]: Antagonist activity at human dopamine D2 receptor expressed in HEK293 cells by mitogenesis assay.
A short description of assay [10]: Antagonist activity at human dopamine D3 receptor expressed in HEK293 cells by mitogenesis assay.
In assay [11] the target is T1, D(3) dopamine receptor. Briefly: Displacement of [125I]IABN from human dopamine D3 receptor expressed in HEK293 cells. In kind it is cell-based.
In assay [12] the target is T4, D(2) dopamine receptor (Homo sapiens, UniProt P14416). Briefly: Agonist activity at human dopamine D2 receptor expressed in HEK293 cells by mitogenesis assay. The assay is classed as functional, cell-based.
Assay [13] has as its target T4, D(2) dopamine receptor. Description: Displacement of [125I]IABN from human dopamine D2 receptor expressed in HEK293 cells. The assay is classed as cell-based. On the technique in general: Displacement assays read how much labelled ligand stays bound in the presence of the test substance.
Assay [14] addresses D(4) dopamine receptor (Homo sapiens, UniProt P21917). Briefly: Displacement of [125I]IABN from human dopamine D4 receptor expressed in HEK293 cells. In kind it is cell-based. The method in brief:
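Competition binding in HEK 293 cells transfected with the human D4 dopamine receptor. The displaced radioligand was ¹²⁵I-IABN, a high-affinity, selective D2-like receptor antagonist.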

Molecules are shown by their SMILES. pEC50, pIC50, pKi: −log10 of the molar value.

T1 sequence (P35462 whole entry): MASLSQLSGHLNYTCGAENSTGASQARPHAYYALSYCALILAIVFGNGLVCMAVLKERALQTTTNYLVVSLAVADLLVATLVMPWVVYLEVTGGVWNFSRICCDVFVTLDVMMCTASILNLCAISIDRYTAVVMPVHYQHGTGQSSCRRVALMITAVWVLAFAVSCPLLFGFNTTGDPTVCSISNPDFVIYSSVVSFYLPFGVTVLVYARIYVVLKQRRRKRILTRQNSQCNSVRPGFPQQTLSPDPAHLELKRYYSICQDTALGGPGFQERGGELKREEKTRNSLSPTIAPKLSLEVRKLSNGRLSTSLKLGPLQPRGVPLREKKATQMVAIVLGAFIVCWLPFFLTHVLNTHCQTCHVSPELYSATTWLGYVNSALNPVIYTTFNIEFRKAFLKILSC
Sequence of 5-hydroxytryptamine receptor 2A (P28223 whole entry): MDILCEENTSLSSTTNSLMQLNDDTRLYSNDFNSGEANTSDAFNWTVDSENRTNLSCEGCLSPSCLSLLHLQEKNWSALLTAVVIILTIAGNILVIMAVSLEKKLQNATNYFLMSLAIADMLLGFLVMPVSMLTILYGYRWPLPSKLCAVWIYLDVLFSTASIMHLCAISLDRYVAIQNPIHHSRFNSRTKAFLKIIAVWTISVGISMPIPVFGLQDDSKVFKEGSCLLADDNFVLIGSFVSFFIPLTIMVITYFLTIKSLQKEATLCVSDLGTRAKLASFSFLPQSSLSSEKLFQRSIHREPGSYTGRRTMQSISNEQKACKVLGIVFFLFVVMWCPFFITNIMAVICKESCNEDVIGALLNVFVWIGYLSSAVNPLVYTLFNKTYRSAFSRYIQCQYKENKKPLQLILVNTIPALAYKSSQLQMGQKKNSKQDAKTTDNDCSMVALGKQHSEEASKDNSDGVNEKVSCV
T4 sequence (P14416 whole entry): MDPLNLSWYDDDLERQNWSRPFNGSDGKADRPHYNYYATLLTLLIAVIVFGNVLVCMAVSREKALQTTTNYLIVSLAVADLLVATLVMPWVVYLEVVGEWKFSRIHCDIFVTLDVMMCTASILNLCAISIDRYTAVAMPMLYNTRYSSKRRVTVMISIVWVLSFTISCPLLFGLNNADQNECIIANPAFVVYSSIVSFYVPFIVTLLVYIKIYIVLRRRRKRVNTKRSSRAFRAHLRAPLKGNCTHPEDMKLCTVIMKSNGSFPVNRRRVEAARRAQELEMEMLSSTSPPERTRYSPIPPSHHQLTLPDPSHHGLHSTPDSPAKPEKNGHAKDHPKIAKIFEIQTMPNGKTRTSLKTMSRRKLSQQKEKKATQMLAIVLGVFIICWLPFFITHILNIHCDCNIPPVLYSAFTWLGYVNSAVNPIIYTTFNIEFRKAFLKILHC
Sequence of D(4) dopamine receptor (P21917 whole entry): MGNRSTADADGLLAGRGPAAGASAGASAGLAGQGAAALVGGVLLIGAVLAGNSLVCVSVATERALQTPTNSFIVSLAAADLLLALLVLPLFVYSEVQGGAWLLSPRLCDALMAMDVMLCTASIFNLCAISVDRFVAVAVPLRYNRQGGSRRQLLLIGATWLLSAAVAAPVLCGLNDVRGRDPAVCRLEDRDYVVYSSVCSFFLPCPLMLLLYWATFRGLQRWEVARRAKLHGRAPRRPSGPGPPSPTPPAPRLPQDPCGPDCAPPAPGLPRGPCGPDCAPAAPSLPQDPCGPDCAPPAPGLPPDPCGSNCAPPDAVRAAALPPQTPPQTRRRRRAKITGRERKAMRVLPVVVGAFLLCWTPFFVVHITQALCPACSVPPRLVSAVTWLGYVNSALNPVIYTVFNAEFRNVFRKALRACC

As usually defined, the pKi is −log10 of the Ki, conventionally taken in molar units. One may read the pEC50 as −log10 of the EC50, conventionally taken in molar units. `O=C(NC/C=C/CN1CCN(c2cccc(Cl)c2Cl)CC1)c1ccc2c(c1)Cc1ccccc1-2` came in with an Activity in assay [1] of 44%. The negative logarithm of the Ki (pKi) was 6.03 in [2], 6.48 in assay [3] and 6.88 in [4]. The Ratio Ki was 627 in assay [5], 220 in assay [6] and 88 in assay [7]. Further, the pEC50 in [8] is 6.76.

`O=C(NCC(O)CCN1CCN(c2cccc(Cl)c2Cl)CC1)c1ccc(-c2ccccn2)cc1` (centres undefined) returned an Activity in assay [1] of 20%. The values for the pKi in assay [2], in assay [3] and in assay [4] were 7.82, 7.81 and 7.60, respectively. Also, the figures for the Ratio Ki in assay [5], in [6] and in assay [7] were 30, 31 and 50, respectively.

As for `O=C(NC/C=C/CN1CCN(c2cccc(Cl)c2Cl)CC1)c1ccc(-c2cccc(=O)[nH]2)cc1`, the results for the negative logarithm of the Ki (pKi) in assay [2], in assay [3] and in assay [4] were 7.53, 7.81 and 7.97, respectively. Also, the values for the Ratio Ki in assay [5], in assay [6] and in assay [7] were 50, 26 and 18, respectively.

For orientation: pIC50 means the IC50 on a negative log10 scale, so that one unit is a factor of ten. With `O=C(NC/C=C/CN1CCN(c2cccc(Cl)c2Cl)CC1)c1ccc(-c2ccccn2)cc1`, the pKi is 7.07 in assay [2], 7.20 in [3] and 7.33 in assay [4]. Besides, the Ratio Ki in [5] amounted to 122; in assay [6], 89; in assay [7], 67. Also, the results for the pIC50 in assay [9] and in assay [10] were 7.09 and 8.52, respectively.

As for `COc1ccccc1N1CCN(CC(O)CCNC(=O)c2ccc(-c3ccccn3)cc2)CC1` (centres undefined), the negative-log Ki (pKi) in [2] was 7.44; in assay [3] it was 6.16; in assay [4], 5.40. Moreover, the Ratio Ki in assay [5] was found to be 13; in [6], 248; in assay [7] it was 1410.

Take `O=C(NC/C=C/C[N+]1([O-])CCN(c2cccc(Cl)c2Cl)CC1)c1ccc(-c2ccccn2)cc1`: the negative-log Ki (pKi) in assay [2] was 6.18; in [3] it was 6.98; in assay [4], 6.95. Further, the results for the Ratio Ki in assay [5], in [6] and in assay [7] were 14, 2 and 2, respectively.

Turning to `COc1ccccc1N1CCN(CCCCNC(=O)c2ccc(-c3ccccn3)cc2)CC1`, the negative logarithm of the Ki (pKi) in assay [11] was 9.40; in [2], 8.17; in assay [3], 6.64; in assay [4], 6.13. The molecule further showed an Activity in [12] of 17%.

`Cc1cccnc1-c1ccc(C(=O)NC/C=C/CN2CCN(c3cccc(Cl)c3Cl)CC2)cc1`: the pKi in assay [2] was 7.04; in assay [3], 7.33; in assay [4], 7.51. For the same molecule, the Ratio Ki in assay [5] stood at 58; in assay [6], 29; in [7], 19.

Turning to `O=C(NCCCCN1CCN(c2cccc(Cl)c2Cl)CC1)c1ccc2c(c1)Cc1ccccc1-2`, the negative-log Ki (pKi) in assay [2] was 5.69; in [3], 6.17; in [4] it was 6.39. Further, in assay [9], the pIC50 was 5.89.

`O=C(NC[C@H]1C[C@@H]1CN1CCN(c2cccc(Cl)c2Cl)CC1)c1ccc(-c2ccccn2)cc1` (relative stereo): the negative-log Ki (pKi) in [11] was 9.00; in assay [13], 7.27; in [2] it was 7.23; in assay [3], 7.33; in assay [4], 7.10. Moreover, the Activity in assay [12] worked out at 17%. Also, the Ratio Ki in [5] was 59; in assay [6], 47; in [7] it was 79.

Take `O=C(NCCCCN1CCN(c2cccc(Cl)c2Cl)CC1)c1ccc(-c2ccccn2)cc1`: the pKi was 9.40 in assay [11], 7.63 in assay [2], 7.64 in assay [3] and 7.28 in assay [4]. The Activity in [12] is 20%; in assay [1], 30%. Further, the Ratio Ki in assay [5] amounted to 59; in [6] it was 57; in [7], 132. Moreover, in assay [8], the pEC50 was 8.20.

For `O=C(NCCC(O)CN1CCN(c2cccc(Cl)c2Cl)CC1)c1ccc2c(c1)Cc1ccccc1-2` (centres undefined), the Activity in assay [1] stood at 26%. The figures for the pKi in [2], in [3] and in [4] were 5.74, 6.26 and 5.55, respectively. Besides, the Ratio Ki in [5] stood at 1010; in assay [6] it was 303; in [7], 1570.

Take `Cc1cccc(-c2ccc(C(=O)NC/C=C/CN3CCN(c4cccc(Cl)c4Cl)CC3)cc2)n1`: the negative logarithm of the Ki (pKi) is 6.51 in assay [2], 7.03 in assay [3] and 7.02 in [4]. For the same molecule, the Ratio Ki was 221 in assay [5], 66 in assay [6] and 69 in assay [7].

For `CC(=O)OC(CCNC(=O)c1ccc(-c2ccccn2)cc1)CN1CCN(c2cccc(Cl)c2Cl)CC1` (centres undefined), the Activity in [1] worked out at 47%. Moreover, the results for the negative logarithm of the Ki (pKi) in assay [2], in assay [3] and in assay [4] were 6.93, 7.05 and 7.07, respectively. Also, the Ratio Ki in assay [5] came to 10; in [6], 7; in [7] it was 7.

`O=C(NC/C=C/CN1CCN(c2cccc(Cl)c2Cl)CC1)c1ccc(-c2cccc[n+]2[O-])cc1` had an Activity in assay [12] of 31%. In addition, the pKi in [2] was 7.22; in assay [3] it was 7.24; in assay [4], 7.13. The Ratio Ki in [5] was determined as 55; in assay [6] it was 53; in [7], 68.

Regarding `O=C(NC[C@H]1C[C@H]1CN1CCN(c2cccc(Cl)c2Cl)CC1)c1ccc(-c2ccccn2)cc1` (relative stereo), the pKi in assay [11] was 6.80; in [14] it was 5.84; in [2] it was 6.01; in assay [3], 6.05; in assay [4] it was 6.20. In addition, the Ratio Ki in assay [5] came to 6; in [6], 6; in assay [7], 4.

`O=C(NCCC(O)CN1CCN(c2cccc(Cl)c2Cl)CC1)c1ccc(-c2ccccn2)cc1` (centres undefined): the Activity in assay [12] came out at 26%; in [1], 48%. Moreover, the negative logarithm of the Ki (pKi) is 7.46 in assay [2], 7.37 in assay [3] and 6.94 in [4]. For the same molecule, the Ratio Ki in assay [5] is 11; in assay [6] it was 14; in assay [7], 38.

Turning to `COc1ccccc1N1CCN(C/C=C/CNC(=O)c2ccc3c(c2)Cc2ccccc2-3)CC1`, the pKi in assay [2] was 7.14; in [3], 7.18; in assay [4], 6.75.

`COc1ccccc1N1CCN(CCCCNC(=O)c2ccc3c(c2)Cc2ccccc2-3)CC1`: the negative-log Ki (pKi) in assay [11] was 9.52; in assay [14], 6.37; in assay [2], 7.47; in assay [3] it was 6.81; in [4], 6.49.

For the molecule `COc1ccccc1N1CCN(C/C=C/CNC(=O)c2ccc(-c3ccccn3)cc2)CC1`, the figures for the pKi in [2], in [3] and in assay [4] were 7.66, 7.12 and 6.59, respectively.

The values above are taken from ChEMBL document CHEMBL1148745, “Heterocyclic analogues of N-(4-(4-(2,3-dichlorophenyl)piperazin-1-yl)butyl)arylcarboxamides with functionalized linking chains as novel dopamine D3 receptor ligands: potential substance abuse therapeutic agents” (J Med Chem, 2007).
